MrgX1 antagonist – human MrgX1 receptor antagonism, primary screen; Q96LB2; MRGX1-HEK293 calcium flux, Fluo-4, BAM8-22 antagonism; active compounds read low; B-score at 10 µM; actives 1.3% (n = 310,000);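 active = calcium-response B-score plate-corrected more than 3 library SD below zero, starting fluorescence within 5 deviations, no agonist response on first addition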;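 also: peak minus trough fluorescence over baseline after final BAM8-22 challenge near maximal dose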
Target sequence (Q96LB2 whole entry, looked up): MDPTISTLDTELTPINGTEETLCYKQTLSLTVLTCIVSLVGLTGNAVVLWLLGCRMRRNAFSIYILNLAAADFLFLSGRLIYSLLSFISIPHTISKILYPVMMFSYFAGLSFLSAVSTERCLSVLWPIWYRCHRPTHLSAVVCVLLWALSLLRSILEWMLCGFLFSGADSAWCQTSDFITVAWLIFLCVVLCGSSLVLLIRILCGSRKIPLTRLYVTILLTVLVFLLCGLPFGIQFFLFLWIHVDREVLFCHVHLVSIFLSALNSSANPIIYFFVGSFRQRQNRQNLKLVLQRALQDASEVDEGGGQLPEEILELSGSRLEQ
RGS4 act – RGS4 potentiation or activation. actives 0.92% (n = 310,000). AID 463111. HEK293 M3R/inducible RGS4, carbachol calcium flux Fluo4; active compounds read low. B-score at 10 µM;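 active = B-score of the integrated calcium signal more than 4 SD below the library mean, with starting fluorescence not abnormally high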;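 also: negative B-score means reduced calcium response which marks RGS4 activation or potentiation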
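Assay system: HEK293 FlpIn-TREx cells, stable M3R, doxycycline-inducible RGS4 / Probe or stimulus: carbachol, ECmax concentration / Times: overnight RGS4 induction, 30 min dye load 37 °C, 20 min compound RT / Signal: kinetic calcium fluorescence imaging with Fluo4-AM dye, 2 µM / Measure: Agonist-evoked peak-minus-minimum fluorescence over baseline, integrated ratio, B score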
MrgX1 agonist – activates human MrgX1 receptor signaling; Q96LB2; MrgX1-HEK293 cells, Fluo-4 calcium fluorescence, agonist mode; active compounds read high; B-score at 10 µM; actives 0.44% (n = 310,000); AID 588627;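 active = calcium response B-score plate-corrected fluorescence ratio at least 3 library SD, with starting fluorescence B-score inside 5 SD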
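Test system: Stable human MrgX1 HEK293 cell line | Schedule: Overnight plating before 1 h dye loading | Read-out basis: Baseline-normalised fluorescence change ratio, B-scored | Detection: Kinetic calcium dye fluorescence, Fluo-4 NW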
MrgX1 PAM – human MrgX1 positive allosteric modulation, primary screen; AID 588675; B-score at 10 µM; Q96LB2; MrgX1-HEK293, Fluo-4 calcium flux, FDSS; active compounds read high; actives 0.63% (n = 310,000);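 active = plate-corrected calcium response at least 3 library SD above typical, normal starting fluorescence, not activating the receptor alone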;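 also: compound read alongside a low EC10 to EC30 dose of BAM8-22 agonist; peak minus trough fluorescence over baseline measured at the second addition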
RGS4 inh – inhibitors of human RGS4. actives 0.45% (n = 310,000). HEK293 M3R/RGS4 inducible, Fluo-4 calcium flux; active compounds read high; triggered by carbachol at its EC20. B-score at 10 µM;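 active = B-score, a plate-corrected calcium signal, over three deviations above library mean, with baseline fluorescence within five deviations of library mean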;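 also: RGS4 expression induced by doxycycline in cells with stable M3 receptor; B-score is computed from the integrated fluorescence ratio over baseline after carbachol; higher B-score means a larger calcium signal and so more RGS4 inhibition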
Target sequence (P49798 whole entry, looked up): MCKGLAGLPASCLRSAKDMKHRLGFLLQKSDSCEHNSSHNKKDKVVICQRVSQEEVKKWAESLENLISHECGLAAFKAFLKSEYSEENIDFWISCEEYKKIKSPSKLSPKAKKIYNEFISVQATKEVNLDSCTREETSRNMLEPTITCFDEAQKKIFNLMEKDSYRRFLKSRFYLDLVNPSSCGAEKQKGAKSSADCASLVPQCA
MrgX1 antag conf – confirmation of human MrgX1 receptor antagonists | shares compounds with MrgX1 antagonist | MrgX1-HEK293, BAM8-22 calcium flux, Fluo-4; active compounds read low | remaining BAM8-22 calcium response % of control (active compounds read low), % at 10 µM | actives 19% (n = 2,300) | AID 602420;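 active = remaining agonist calcium response no higher than 100% minus 3 SD of agonist-only control wells, with starting fluorescence near control levels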;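 also: agonist BAM8-22 given at a near maximal EC90 to ECmax level; peak minus minimum fluorescence divided by baseline after agonist addition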
HEK293 Ca flux – counter-screen for MrgX1 antagonists: effect in parental HEK293 cells | shares compounds with MrgX1 antagonist | fluorescence ratio F(max-min)/F0 at 10 µM | Fluo-4 calcium fluorescence, FDSS | actives 2% (n = 4,000);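 active = duplicate-averaged calcium fluorescence ratio at least three times the standard deviation of buffer wells, a nonspecific response in parental cells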
HEK293 Ca counter – MrgX1 allosteric activator counter-screen hit in parental HEK293 cells | shares compounds with MrgX1 antagonist | parental HEK293 calcium flux, Fluo-4 fluorescence ratio; active compounds read high | fluorescence ratio F(max-min)/F0 at 10 µM | actives 0.4% (n = 4,000) | AID 624114;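 active = calcium fluorescence ratio, averaged over duplicates, at least 3 SD of the buffer-well ratio, meaning a nonspecific response in receptor-free cells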;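 also: untransfected parental HEK293 lacking MrgX1 used as counterscreen for MrgX1 allosteric activators; fluorescence change taken during the second addition on a kinetic imager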
HEK293 Ca cntr2 – MrgX1 activator counter-screen hit in parental HEK293 cells. AID 624115. shares compounds with MrgX1 antagonist. actives 8.7% (n = 4,000). fluorescence ratio F(max-min)/F0 at 10 µM. Fluo-4 calcium fluorescence (FDSS); active compounds read high;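 active = calcium fluorescence ratio at least three times the spread of buffer wells, meaning a non-specific response in parental cells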
Numbers stand for hits; - = inactive; . = no result given. Rows were chosen to be rich in hits. Some 3.5% of all compounds tested hit in one or more screens of this group.

SMILES	MrgX1 antagonist	RGS4 act	MrgX1 agonist	MrgX1 PAM	RGS4 inh	MrgX1 antag conf	HEK293 Ca flux	HEK293 Ca counter	HEK293 Ca cntr2
O=C(O)C1CCCCC1C(=O)NCc1ccccn1 (stereo unspecified)	-	-	-	-	-	.	.	.	.
O=c1nc(Nc2ccc([N+](=O)[O-])cc2)[nH]c(=O)[nH]1	-	-	-	-	-	.	.	.	.
O=C(Nc1ccc(S(=O)(=O)Nc2nccs2)cc1)c1c(F)c(F)c(F)c(F)c1F	-	-	-	-	-	.	.	.	.
Cc1cc(C(=O)N2CCCC(Nc3ccc(C(C)C)cc3)C2)nn1C (stereo unspecified)	-	-	-	-	-	.	.	.	.
Cc1ccc(N(CC(=O)N2CCN(C3CCCCC3)CC2)S(=O)(=O)c2cccnc2)cc1	-8.8	.	-	-	.	-	-	-	-
CCCCc1cc(=O)oc2cc(C)cc(OCC(=O)Nc3ccccn3)c12	-	-	-	-	-	.	.	.	.
CS(=O)(=O)c1ncc(Cl)c(C(=O)Nc2ccc(OC(F)F)cc2)n1	-4.9	-	-	-	-	-	-	-	-
COc1c2c(nc3ccccc13)OC(C(C)(O)COC(C)=O)C2 (stereo unspecified)	-6.5	-	-	-	-	-	-	-	-
Cn1c(SCC(=O)N2CCCC2=O)nc2ccccc21	-	-	-	-	-	.	.	.	.
COc1ccc(C2N(c3ccc(F)cc3)C(=O)C3CCCN32)cc1 (stereo unspecified)	-6.34	-	-	-	-	-	-	-	-
CCOC(=O)C1=C(C)N(C)C(C)=C(C(=O)OCC)C1c1ccccn1	-7.2	-	-	-	-	-	-	-	-
Cc1nnc(NC(=O)c2ccc(S(=O)(=O)N3CC(C)OC(C)C3)cc2)o1 (stereo unspecified)	-	-	-	-	-	.	.	.	.
O=C(CN(C(=O)c1csnn1)c1ccc(Cl)cc1)NCCc1ccccc1	-	-	-	-	-	.	.	.	.
CCN(CC)c1ccc(/C=N/n2c(C)nc3ccccc3c2=O)cc1	-	-	-	-	-	.	.	.	.
Cc1occc1C(=O)Nc1sc2c(c1C(N)=O)CCCCC2	-6.5	-	-	-	-	-	-	-	-
Cc1cccc(C(=O)NCC(=O)N2CCN(S(=O)(=O)c3ccccc3)CC2)c1	-4.6	-	-	-	-	-	-	-	-
CCOc1ccc(C(CC(=O)O)NC(=O)C(CC)c2ccccc2)cc1 (stereo unspecified)	-	-	-	-	-	.	.	.	.
Cc1ccsc1-c1nc(CSCC(=O)NCc2ccc3c(c2)OCO3)c(C)o1	-4.8	-	-	-	-	-	-	-	51
O=C(CSc1nnc(NC(=O)C2CC(=O)N(c3ccc(F)cc3)C2)s1)NC1CCCC1 (stereo unspecified)	-4.88	-	-	-	-	-	-	-	-
N#Cc1cc2c(=O)n3ccccc3nc2n(Cc2ccco2)c1=NC(=O)c1ccco1	-4.8	-	-	-	-	83%	-	-	-
CCOC(=O)CNC(=O)CSc1ncnc2c1cnn2-c1ccccc1	-6.09	-	-	-	-	-	-	-	-
CCCCCc1c(C)[nH]c2nc3ccccc3n2c1=O	-	-	-	-	-	.	.	.	.
CN(C)c1ccc(/C=C/c2ccc3ccccc3n2)cc1	-6.87	-	-	-	-	-	0.547	-	-
CCN(CC)c1ccc(C(=O)NC(=S)N2CCN(Cc3ccc4c(c3)OCO4)CC2)cc1	-5.1	-	-	-	-	-	-	-	-
CN(C(=O)c1cccs1)c1ccccc1C(=O)O	-5.7	-	-	-	-	-	-	-	-
SMILES	MrgX1 antagonist	RGS4 act	MrgX1 agonist	MrgX1 PAM	RGS4 inh	MrgX1 antag conf	HEK293 Ca flux	HEK293 Ca counter	HEK293 Ca cntr2
CN(C)c1ccc(C(=O)Nc2cc(C(F)(F)F)ccc2-n2cncn2)cc1	-11	-	-	-	-	-	-	-	-
Cc1cc(C)c(S(=O)(=O)c2cccc(Cl)c2)c(=O)[nH]1	-	-	-	-	-	.	.	.	.
Clc1ccc(N2CCN(/N=C/c3cccnc3)CC2)cc1	-	-	-	-	-	.	.	.	.
COc1ccc(NC(=O)c2cc3ccc(O)cc3o/c2=N\O)cc1	-	-	-	-	-	.	.	.	.
COc1cc(/C(C#N)=C/c2ccccc2)c([N+](=O)[O-])cc1OC	-	-	-	-	-	.	.	.	.
O=C(CCCC(=O)N(c1ccc(F)cc1)C(C(=O)NC1CCCC1)c1ccc(O)cc1)Nc1ccccn1 (stereo unspecified)	-	-	-	-	-	.	.	.	.
O=C(COC(=O)/C=C/c1cccs1)Nc1ccc2ccccc2c1	-	-	-	-	-	.	.	.	.
CC1(C)CC(=O)c2sc(NC(=O)c3ccccc3)nc2C1	-	-	-	-	-	.	.	.	.
CCOC(=O)N1c2ccccc2Sc2ccccc21	-	-	-	-	-	.	.	.	.
CC(C)n1c(NCc2cc(Cl)ccc2O)nc2ccccc21	-7.07	-	-	-	-	-	-	-	-
CCc1ccc([C@@H]2CC=C(C(=O)O)[C@H](c3ccc(Cl)cc3)N2S(=O)(=O)c2ccc(C)cc2)cc1	-	.	-	-	.	.	.	.	.
Cc1cc(C2N=C(N)Nc3nc4ccccc4n32)c(C)n1-c1ccccc1Cl (stereo unspecified)	-5.5	-	-	-	-	-	-	-	-
O=C(CNC(c1ccccc1)c1ccccc1)NCc1ccccc1Cl	-	-	-	-	-	.	.	.	.
COc1ccc(-c2csc(/C(C#N)=C\c3ccc(O)c([N+](=O)[O-])c3)n2)cc1OC	-11	-	-	-	-	41%	-	-	-
CSc1ncccc1C(=O)NCCc1ccccc1F	-	-	-	-	-	.	.	.	.
COC(=O)Cc1cc(C)cc2c(=O)cc(-c3ccoc3)oc12	-	-	-	-	-	.	.	.	.
CN(C(=O)CSc1nnc(-c2ccccc2F)o1)c1ccccc1	-	-	-	-	-	.	.	.	.
CCOC(=O)C1=C(CS(=O)(=O)c2ccc(Cl)cc2)NC(=O)NC1c1ccc(O)c(OC)c1 (stereo unspecified)	-	-	-	-	-	.	.	.	.
COC(=O)c1sc(S(=O)(=O)N2CCCCC2C(=O)O)c(C(=O)OC)c1C (stereo unspecified)	-5.4	-	-	-	-	-	-	-	-
COC(=O)c1cc(-c2ccc(C)o2)nc2ccccc12	-	-	-	-	-	.	.	.	.
C=CCNC(=O)COC(=O)c1ccc(C)c(NC(=O)c2ccco2)c1	-7.6	-	-	-	-	-	-	-	-
O=C(COC(=O)C1C2CC3OC(=O)C1C3C2)Nc1ccccc1 (stereo unspecified)	-	-	-	-	-	.	.	.	.
Cc1sc2ncn(CCC(=O)O)c(=O)c2c1C	-	-	-	-	-	.	.	.	.

High-throughput results (PubChem BioAssay)
